According to ChEMBL document CHEMBL1165974, “Novel pyrazole derivatives: synthesis and evaluation of anti-angiogenic activity” (Bioorg Med Chem, 2010):
The source made the active and inactive calls. The calls are words filed in the database; no cut-off is given here.

How the values were obtained:
[1] = Antiangiogenic activity in MAEC assessed as inhibition of cell proliferation after 5 days by Coulter counting analysis; format: functional; settings: Mus musculus, 120 h
In short: (§1)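 Cells seeded at 10,000 cells per cm2; after 16 h given fresh medium containing test compounds. Trypsinized on day 5 and counted by Coulter counter. […] Tumour lines kept in DMEM with 10 mM Hepes and 10% FBS.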

[2] = Antiangiogenic activity in BAEC assessed as inhibition of cell proliferation after 5 days by Coulter counting analysis; format: functional, cell-based; settings: Bos taurus, 120 h; in short: as §1
HeLa = experiment: Cytostatic activity against human HeLa cells after 5 days by Coulter counting analysis; format: functional, cell-based; settings: 120 h; in short: as §1
MCF7 = experiment: Cytostatic activity against human MCF7 cells after 5 days by Coulter counting analysis; format: functional, cell-based; settings: MCF7, 120 h; in short: as §1
Gallus gallus [3] = organism: Gallus gallus; experiment: Antiangiogenic activity in chicken embryo chorioallantoic membrane model assessed as inhibition of VEGF-induced angiogenesis at 50 nmol after 2 days by photographic analysis
[4] = Antiangiogenic activity in MAEC assessed as inhibition of cell migration-associated wound closure at 50 uM after 8 hrs imaging analysis; format: functional; settings: Mus musculus
In short: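 Confluent MAEC monolayers wounded with a 1.0-mm wide tip, then incubated in fresh medium with 10% FCS plus compound (10 and 50 μM). At 8 h, wounds photographed; cells invading the wound quantified by computerized analysis of digitized images. Results as mean ± SEM.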

Gallus gallus [5] = organism: Gallus gallus; experiment: Antiangiogenic activity in chicken embryo chorioallantoic membrane model assessed as complete inhibition of VEGF-induced angiogenesis at 50 nmol after 2 days by photographic analysis

| Structure (SMILES) | IC50 [1] | IC50 [2] | IC50 (HeLa) | IC50 (MCF7) | inhibition (Gallus gallus [3]) | inhibition at 50 µM [4] | inhibition (Gallus gallus [5]) |
| --- | --- | --- | --- | --- | --- | --- | --- |
| CCOC(=O)/C=C/c1cn(-c2ccc(O)cc2)nc1-c1cc(O)ccc1O | 12 µM | – | – | – | – | – | – |
| O=Cc1cn(-c2ccc(O)cc2)nc1-c1ccc(O)c(O)c1 | 12 µM | 17 µM | 39 µM | 24 µM | Toxic | – | – |
| O=C(O)/C=C/c1cn(-c2ccc(O)cc2)nc1-c1ccc(O)cc1 | > 100 µM | – | – | – | – | – | – |
| CCOC(=O)/C=C/c1cn(-c2ccc(O)cc2)nc1-c1ccc(O)cc1 | 25 µM | – | – | – | – | – | – |
| O=Cc1cn(-c2ccc(O)cc2)nc1-c1cc(O)ccc1O | 43 µM | ≥ 100 µM | ≥ 100 µM | ≥ 100 µM | Toxic | – | – |
| O=c1c2cn(-c3ccc(O)cc3)nc2c2cc(O)c(O)cc2n1O | – | – | – | – | Active | – | – |
| O=C(O)/C=C/c1cn(-c2ccc(O)cc2)nc1-c1cc(O)ccc1O | > 100 µM | – | – | – | – | – | – |
| CCOC(=O)/C=C/c1cn(-c2ccc(O)cc2)nc1-c1ccccc1 | 29 µM | – | – | – | – | – | – |
| O=c1c2cn(-c3ccc(O)cc3)nc2c2ccccc2n1O | 7 µM | 4.6 µM | 8.9 µM | 5.8 µM | Active | – | – |
| O=c1c2cn(-c3ccc(O)cc3)nc2c2c(O)ccc(O)c2n1O | – | – | – | – | Active | – | – |
| CCOC(=O)/C=C/c1cn(-c2ccc(O)cc2)nc1-c1ccc(O)c(O)c1 | 6.2 µM | – | – | – | – | – | – |
| O=Cc1cn(-c2ccc(O)cc2)nc1-c1ccc(O)cc1 | 44 µM | 32 µM | 37 µM | 38 µM | 48% | – | – |
| O=Cc1cn(-c2ccc(O)cc2)nc1-c1cccc(O)c1 | 42 µM | 29 µM | 37 µM | 29 µM | 50% | – | – |
| O=c1c2cn(-c3ccc(O)cc3)nc2c2ccc(O)cc2n1O | 42 µM | 52 µM | 38 µM | 25 µM | Active | – | – |
| O=C(O)/C=C/c1cn(-c2ccc(O)cc2)nc1-c1cccc(O)c1 | > 100 µM | – | – | – | – | – | – |
| CCOC(=O)/C=C/c1cn(-c2ccc(O)cc2)nc1-c1cccc(O)c1 | 14 µM | – | – | – | – | – | – |
| O=Cc1cn(-c2ccc(O)cc2)nc1-c1ccccc1 | > 100 µM | 64 µM | 79 µM | 47 µM | inactive | – | – |
| O=C(O)/C=C/c1cn(-c2ccc(O)cc2)nc1-c1ccc(O)c(O)c1 | > 100 µM | – | – | – | – | – | – |
| O=C(O)/C=C/c1cn(-c2ccc(O)cc2)nc1-c1ccccc1 | > 100 µM | – | – | – | – | – | – |
| O=c1c2cn(-c3ccc(O)cc3)nc2c2cc(O)ccc2n1O | 25 µM | 38 µM | 37 µM | 26 µM | 64% | 76% | Active |
